Measured values gathered from unrelated publications.
Protocols differ between the studies behind these lines.
BRD9: Bromodomain-containing protein 9 (BRD9, Homo sapiens, UniProt Q9H8M2)

| SMILES | target | observed | mode | technique | concentration | quantity | result |
| --- | --- | --- | --- | --- | --- | --- | --- |
| CCN1/C(=C/C(C)=O)Sc2ccc(F)cc21 | D(1B) dopamine receptor (DRD5, Homo sapiens, UniProt P21918) | ligand displacement |  | radioligand | 10 µM | inhibition | 2.77% |
| Cc1ncc(-c2cc3cc(-c4c(C)ccc(O)c4C)cnc3[nH]2)cn1 | Membrane-associated tyrosine- and threonine-specific cdc2-inhibitory kinase (PKMYT1, Homo sapiens, UniProt Q99640) | cell-free assay |  | TR-FRET | 10 µM | inhibition | 101% |
| CCCCC(=O)Nc1ccc(-c2ccc3ncn(CCC)c(=O)c3c2)cn1 | Bone morphogenetic protein receptor type-1A (BMPR1A, Homo sapiens, UniProt P36894) | binding |  | competition with immobilised ligand | 0.5 µM | remaining binding | 84% |
| CCN(C)Cc1c(OC)cc(-c2cc(C(C)=O)n3ccccc23)cc1OC | BRD9 | thermal stability |  | DSF | 200 µM | ΔTm | 15.5 °C |
| C1=C/COCc2cc(ccc2OCCN2CCCC2)Nc2nccc(n2)-c2cccc(c2)COC/1 | Activin receptor type-2A (ACVR2A, Homo sapiens, UniProt P27037) | binding |  |  | 0.1 µM | remaining binding | 83% |
| NC/C(=C\F)COc1cccc(Cn2c(=S)[nH]c(=O)c3[nH]cnc32)c1 | Histamine H3 receptor (HRH3, Homo sapiens, UniProt Q9Y5N1) | ligand displacement |  | radioligand | 10 µM | inhibition | < 50% |
| CC(=O)c1cc(-c2cccc(CO)c2)c2ccccn12 | BRD9 | thermal stability |  | DSF | 200 µM | ΔTm | 6.5 °C |
| COc1ccc2oc(-c3ccc4nc(N)oc4c3)c/c(=N\c3ccccc3NC(=O)CCN)c2c1 | Serine/threonine-protein kinase 35 (STK35, Homo sapiens, UniProt Q8TDR2) | binding |  |  | 1 µM | remaining binding | 104% |
| COc1cc(-c2cc(C(C)=O)n3ccccc23)c(OC)cc1CN(C)C | BRD9 | thermal stability |  | DSF | 200 µM | ΔTm | 12.5 °C |
| Cc1cc(O)c(-c2ccc([C@@H](C)CN(C)C)cc2)c2c1[nH]c(=O)c1sccc12 | G protein-coupled receptor kinase 5 (GRK5, Homo sapiens, UniProt P34947) | enzyme activity | inhibitor |  | 0.1 µM | inhibition | -6.65% |
